Bioassay records as filed in PubChem.
HSF-1 act: increases HSF-1 driven luciferase reporter signal; NIH3T3-HGL HSF-1 luciferase reporter, MG132, 8 h; 100% = twice DMSO control signal; AID 504408; activation, % at 9 µM; 300,000 compounds, 1.7% hits;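 active = mean replicate activation of at least 50% with a set share of replicates each reaching 50%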;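 note: 0% = median of the neutral control wells and 100% = twice that signal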
HIF activator: HIF pathway transcriptional activation. U2OS HRE-luciferase reporter, luminescence; normalized: DMSO 0%, desferrioxamine 100%. activation, % at 7.5 µM (by protocol). 300,000 compounds, 0.32% hits. AID 1910;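 active = mean activation of at least 10% of the iron chelator positive control signal, with at least half of replicates also reaching 10%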
T cruzi inh: T. cruzi replication inhibition; T. cruzi beta-gal in NIH3T3, luminescence, 90 h; 300,000 compounds, 1.4% hits; inhibition, % (concentration not given with the values);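 active = mean inhibition across valid replicates above about 55%, limit read from the data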;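 note: signal also drops with host cell toxicity which is not excluded here; 0% = plate median of DMSO wells and 100% = zero luminescence signal; higher percent means less beta-gal luminescence so fewer parasites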
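compound dosing = single 50 nL compound addition per well in DMSO | material = NIH/3T3 host cells with β-galactosidase reporter T. cruzi | input = 5,000 host fibroblasts per well | timing = ≥90 h infection period, 3 h prior cell attachment | read-out basis = percent inhibition of parasite-derived β-gal signal | detection = GalScreen β-gal luminescence, detergent lysis, 60 min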
HSF1 inhib: HSF1 inhibition | AID 2098 | NIH3T3-HGL HSE-luciferase, MG132-induced, luminescence 8 h; hits give low values | activity change, negative = inhibition, % at 7.5 µM (by protocol) | 300,000 compounds, 0.77% hits;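 active = more than half of replicate wells show activity change below -50%, luminescence cut by over half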;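 note: luciferase reports HSF-1 transcriptional activity via heat shock element; 0% = median of DMSO wells and -100% = zero luminescence signal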
Calb FLC: affects C. albicans growth with fluconazole | C. albicans CaCi-2 + fluconazole, Alamar Blue growth, 48 h | growth inhibition, % (no concentration beside the values) | 300,000 compounds, 0.57% hits | AID 1979;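 active = growth inhibition above about 58% in most replicates, limit read from the data, passing the limit was not always enough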;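 note: all wells also contain fluconazole at 8 µg/ml as a sub-toxic cotreatment; 0% = median of DMSO wells and 100% = median of geldanamycin control wells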
* hit, by the source's call; ? = inconclusive; . = no result shown. Most compounds without a hit are left out; they make up all but 4.4% or so of the library.

SMILES | HSF-1 act | HIF activator | T cruzi inh | HSF1 inhib | Calb FLC
Cc1ccc(C=Nc2ccccc2C(N)=O)o1 | 60* | 5 | -18 | 26 | -17
COCCCn1c(SCC(=O)O)nc2cc(OC)c(OC)cc2c1=N | 3 | 0 | -19 | -2 | 4
Clc1ccc(OCCN2CCN(c3ncnc4sccc34)CC2)cc1 | . | 0 | -19 | . | 100*
CC(=O)Nc1ccc(NC(=O)COC(=O)C2c3ccccc3Oc3ccccc32)cc1 | -3 | 0 | -11 | 1 | 3
O=C(NCc1ccccn1)c1ccc(Cl)c(S(=O)(=O)N2CCCCCC2)c1 | 0 | 1 | 10 | 6 | 1
COCCNC(=O)NC12CC3CC(CC(C3)C1)C2 | 1 | 0 | -16 | -10 | 95*
Nc1sc(-c2ccccc2)cc1-c1n[nH]c(=S)n1C1CCCCC1 | 84* | 1 | -33 | 72 | 0
CC(C)(C)c1ccc(-c2nc3c(C#N)c(-c4ccc5c(c4)OCO5)ccn3n2)cc1 | 7 | 1 | 64* | 5 | ?
O=C(CN1C(=O)NC2(CCCC2)C1=O)N1CCc2ccccc2C1 | 1 | 0 | 1 | -5 | 0
Cc1csc(NC(=O)CSc2ncnc3ccccc23)n1 | 19 | 0 | -1 | 17 | 4
CCOC(=O)C1CCN(Cc2ccc(OCc3ccccc3)c(OC)c2)CC1 | 5 | 0 | 16 | 1 | -11
O=C(NC(=O)c1cccc(F)c1)OC[C@@H]1CCCN2CCCC[C@H]12 | -84 | 0 | 0 | -78* | 2
Cc1cc(N/N=C/c2ccc(O)c(C)c2O)nc(-c2ccccc2O)n1 | -62 | 0 | 59* | -59* | 16
O=C(Nc1ccccc1N1CCCCC1)c1ccc(-c2ccc(Cl)cc2)o1 | 6 | 0 | -3 | 1 | 3
C/C(=N\Nc1ncc(Cl)cc1Cl)c1ccccn1 | -24 | -3 | 69* | -16 | 98*
CC(C)c1nc(CNC(=O)CCc2nnc(-c3ccsc3)o2)cs1 | 16 | 49* | 3 | 1 | -6
COc1ccccc1N1CCN(/N=C/c2cccc(Cl)c2)CC1 | 60* | 2 | 0 | 16 | -9
Cc1cc(C)n(-c2cc(N3CCN(C(=O)c4cccc(F)c4)CC3)ccc2[N+](=O)[O-])n1 | 1 | 0 | 9 | -4 | -3
CCN1C(=O)c2ccccc2S(=O)c2ccc(C(=O)NCc3ccc(OC)cc3)cc21 (stereo not drawn) | -90 | 0 | 15 | -87* | -4
CCn1c(=N)n(CC(=O)C23CC4CC(CC(C4)C2)C3)c2ccccc21 | -3 | -1 | 58* | 2 | -3
Cc1cc(Br)cc(C)c1OCCCCN(C)C | -8 | 0 | 63* | 0 | -24
CCCN1CC(O)=C(C#N)C1=O | -12 | 0 | -4 | -10 | -9
Cc1ccccc1NC1=CC(=O)CC(C)(C)C1 | 14 | 0 | 7 | 3 | -2
Cc1ccc(N(CC(=O)NCc2ccco2)C(=O)CCC(=O)Nc2nccs2)c(C)c1 | -4 | -1 | 3 | -12 | -5
CCOc1ccc2[nH]c(=O)c(CN(Cc3ccco3)C(CC)c3nnnn3Cc3ccccc3)cc2c1 (stereo not drawn) | 15 | 0 | 20 | 7 | 16
SMILES | HSF-1 act | HIF activator | T cruzi inh | HSF1 inhib | Calb FLC
CN(C)CCn1c(=O)n(Cc2ccccc2)c(=O)c2c3c(sc21)CCCCC3 | 18 | 0 | 59* | 3 | -3
O=C(COc1ccc(Br)cc1)NCc1cn2ccccc2n1 | 14 | 0 | -6 | 12 | 0
C=CCSc1nc2ccccc2n1C(=O)/C=C/c1ccc(OC)c(OC)c1 | 71* | 3 | -9 | 44 | 3
Cc1ccc(S(=O)(=O)N2c3ccccc3OCC2c2ccccc2)cc1 (stereo not drawn) | 56* | 0 | -6 | 5 | 23
COc1cc(NC(=O)c2ccc([N+](=O)[O-])o2)ccc1NC(=O)c1cccs1 | 127* | 0 | 86* | 69 | -4
CC1(C)C(c2ccco2)=[N+]([O-])C2(CCCCC2=O)N1O (stereo not drawn) | 22 | 0 | 0 | 3 | -3
O=C(Nc1ccc2c(c1)Cc1ccccc1-2)c1ccco1 | 56* | 2 | 12 | 32 | 7
O=C(N/N=C\c1c(O)ccc2ccccc12)c1ccc(Cn2cccn2)o1 | -8 | 38* | 14 | 5 | 20
O=C(CN1CCOCC1)Nc1ccc2c(c1)OCCO2 | 6 | 1 | -4 | 2 | -1
CCOc1ccc(/C=N/NC(=O)c2[nH]ncc2Br)c(O)c1 | 46 | 23* | 55* | 15 | 114*
COC(=O)c1csc(S(=O)(=O)N2CCCCC2)c1OC | -2 | 0 | -3 | -4 | 8
Cc1ccc([N+](=O)[O-])cc1-c1[nH]c(-c2ccc(O)c(O)c2)nc1-c1ccccc1 | 10 | 0 | -40 | 4 | 112*
O=C(NC(=S)N1CCN(c2ccc(Cl)cc2[N+](=O)[O-])CC1)c1cccs1 | -68 | -60 | 28 | -66* | 31
COc1ccc(-n2cc(CNCCc3cscn3)c(-c3ccccc3Cl)n2)cc1 | 59* | 0 | -10 | 28 | -29
O=C(NC(=S)NCCCN1CCOCC1)c1ccc([N+](=O)[O-])cc1 | 16 | 0 | -13 | 3 | 7
c1ccc2[nH]c(NCc3ccc4c(c3)OCO4)nc2c1 | 55* | 2 | -8 | 21 | -7
CCCCCn1nnc2c(=O)oc3ccccc3c21 | 20 | 0 | -7 | -2 | 5
CCOC(=O)c1oc2cc(O)c(CC)cc2c(=O)c1-c1ccc2c(c1)OCCO2 | 12 | 0 | 2 | 3 | 8
CN(C)c1nc(SCCOC(=O)c2ccccc2)nc(N(C)C)n1 | 12 | -1 | 4 | -3 | -2
CCOC(=O)NC(=O)CN1C(=O)NC2(CCc3ccccc32)C1=O (stereo not drawn) | -17 | 0 | -7 | -8 | 2
O=C(c1ccc(C(F)(F)F)cc1)C1CCCN(C(=O)Cn2cncn2)C1 (stereo not drawn) | 0 | 0 | 1 | 4 | -6
COc1ccc(OC)c(/C=C/C(=O)c2ccc3c(c2)OCCO3)c1 | 66* | 3 | -12 | 53 | -8
OC(CNCCNc1ncccc1C(F)(F)F)Cn1ccc2ccccc21 (stereo not drawn) | -1 | 2 | 24 | 2 | -3
O=C(N/N=C/c1ccc(F)cc1)c1ccc(OCc2ccccc2)cc1 | -82 | 0 | -11 | -75* | 2
Fc1ccc(F)c(C2=NNC(=Nc3ccccc3F)SC2)c1 | 81* | 2 | -1 | 31 | 1
CCOC(=O)N/N=C\c1ccccc1OC/C=C/c1ccccc1 | 55* | 5 | -10 | 23 | 32
